A word on the apparent Kd: it is a dissociation constant that holds for the conditions of the assay.

This note sets out measurements from the EternaBench riboswitch data.

The series has as its system MS2 coat protein. The series can be described thus: apparent Kd, MS2 coat protein; higher = weaker binding; RNA-MaP array. The procedure, abridged: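 Designed RNAs were transcribed on an Illumina sequencing chip from sequenced DNA templates. They were incubated at room temperature with fluorescently labeled MS2 coat protein at 1.5 nM to 3 μM, for 0.8–1.5 h at the lowest to 10–20 min at the highest concentrations, in Tris-HCl pH 7.5 buffer with KCl, MgCl2, BSA, DTT, tRNA and Tween20, with or without input ligand. Apparent Kd is the median of per-cluster binding-curve fits. Designs measured on fewer than 10 clusters were excluded.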

Setting [1] is: designed as: ON switch for flavin mononucleotide, no ligand.
The mark [2] stands for this setting: ligand present: flavin mononucleotide, designed as: ON switch for flavin mononucleotide.
[3] abbreviates: designed as: OFF switch for flavin mononucleotide, no ligand.
[4] abbreviates: ligand present: flavin mononucleotide, designed as: OFF switch for flavin mononucleotide.
Setting [5] is: designed as: OFF switch for theophylline, no ligand.
Where [6] appears, read: ligand present: theophylline, designed as: OFF switch for theophylline.
The mark [7] stands for this setting: designed as: ON switch for theophylline, no ligand.
Where [8] appears, read: ligand present: theophylline, designed as: ON switch for theophylline.

“UCCAGACAUGAGGAUCACCCAUGUUCAUGCCUCGGAGGAUAUCUAUGGGUGGAGGACUUUAGAGAAGGCCGAUCCG”: the “apparent Kd” value runs as follows: under setting [1], 674 nM; under setting [2], 458 nM.

Regarding “UUCACAAGAAUUUACAUGAGGAUCACCCAUGUCCUUGCAAAGGAGGAUAUUGAGUACAAGACCUACAAGAAGGCCAGAGACAAG”, the “apparent Kd” value under setting [1] is 46.4 nM and the “apparent Kd” value under setting [2] is 15.5 nM.

For “UACCUUAGCAACAUGAGGAUCACCCAUGUUUGGUGGCGAAUUAGAAGGGACAGCAUUUAUACAAGUCAGGAUAUAAUUUAGGGA”, the “apparent Kd” value was found to be 16.5 nM under setting [3] and 11.6 nM under setting [4].

In the case of “CCAGGACAUGAGGAUCACCCAUGUACGGUCAGCGAAGGAUAUAUUGCGUGGCGAGUGCUGAUAGAAGGUCGUAAAC”, the “apparent Kd” value by setting is: under setting [1], 15 nM; under setting [2], 10.9 nM.

In the case of “GGCUACAUGAGGAUCACCCAUGUUUCUCGUCGAGGACCGGUACGGCCGCCACUCGUUGUUGGGACUCAGUAUCAGUCGUUAGUUU”, the “apparent Kd” value (designed as: ON switch for tryptophan, no ligand) was 25.5 nM and the “apparent Kd” value (ligand present: tryptophan, designed as: ON switch for tryptophan) was 57 nM.

For the sequence “UUCUUGUCAGGAUAUGGCCCAGAGUCUAAGGCACCGAACGGCCAGAAGGGACAUGAGGAUCACCCAUGUAUCCU”, the “apparent Kd” value runs as follows: under setting [3], 16.3 nM; under setting [4], 82.8 nM.

Regarding “GGAUAACCGAAGAAGGAGGUUUGUAUGGAAUACCUAGGAUAUUCGCGAGCGUGGGCCACAUGAGGAUCACCCAUGUCGGCAGUU”, the “apparent Kd” value worked out at 12.8 nM under setting [3] and 10.4 nM under setting [4].

Regarding “GCACGAGUAAGACCUGACUUCAACAAUGAUACCAGACUAGUAAACGUCCCUUGGCAGCAUCAGACAUGAGGAUCACCCAUGUGGC”, the “apparent Kd” value came to 27 nM under setting [5] and 29.4 nM under setting [6].

Turning to “AUGUCGGCAGGAUAUACUGGAACUUGACCCGUGAACACGAUACAUGAGGAUCACCCAUGUAGAAGGGCCUAAAA”, the “apparent Kd” value is, setting by setting: under setting [3], 11.5 nM; under setting [4], 43.4 nM.

For “UACUUUGUAUGCAAGGAUAUCCAGGAUUCUACAUGAGGAUCACCCAUGUCAAAUACUAUGCAACGGGAGAAGGUGCAUAACAUCAU”, the “apparent Kd” value turned out to be 16.5 nM under setting [1] and 12.2 nM under setting [2].

For the sequence “GACAAGACAGGAUAUACAUAUAUGUAGCACGAAGAGUUAAGACAUGAGGAUCACCCAUGUAGAAGGGUCAUAAA”, the “apparent Kd” value worked out at 19.2 nM under setting [3] and 17.7 nM under setting [4].

Turning to “UUCUCACAUGAGGAUCACCCAUGUCUAAGGAGUACAGGAUAUGUGCCGUGAUUUUCGAGUACAGAAGGGUACAAUU”, the “apparent Kd” value reads like this: under setting [1], 273 nM; under setting [2], 33.6 nM.

Regarding “GGAAGUCAAGGAUAUACAUGAGGAUCACCCAUGUCAGGUGCCAAUUAUGUUCUAUAGUGUAGAAGGUGACAAUG”, the “apparent Kd” value runs as follows: under setting [3], 112 nM; under setting [4], 183 nM.

Turning to “AAGAAGUACCAGAAGGGAGGAGGAAAUCUACAUGAGGAUCACCCAUGUACUUGCGGAUUUAAAUCUCAGGAUAUGGGAUACACA”, the “apparent Kd” value is 49.7 nM under setting [1] and 12.9 nM under setting [2].

Take “UACGGAGCUCAGAAGGGACACUGCGGAGAUAUGUCAGGAUAUGACUUCUUAUCGUGUGGUGACAUGAGGAUCACCCAUGUGCUU”: the “apparent Kd” value turned out to be 209 nM under setting [3] and 338 nM under setting [4].

“UCCACACAUGAGGAUCACCCAUGUUGAGAUACCAGUAAACCAAAAUACCCUUGGCAGCUCCUACGCUCUUACAGCGGGAAUAUCC”: the “apparent Kd” value was 15.8 nM under setting [7] and 23.1 nM under setting [8].

In the case of “GGCGUGUACACAGGAUAUGAUACAUGAGGAUCACCCAUGUUCGCGCUGGAUCUACGUGAGAACGAUCAGAAGGGUGCUGCAGGG”, the “apparent Kd” value reads like this: under setting [1], 398 nM; under setting [2], 229 nM.

Turning to “AGCACAAAGUAGAAGGGUAGCACCGAUUUUCAUACAGGAUAUACGAAGGCAGGGUCAACAUGAGGAUCACCCAUGUUACCGCUU”, the “apparent Kd” value was 5.59 nM under setting [1] and 5.39 nM under setting [2].

Turning to “ACAUGAGGAUCACCCAUGUCUACGAAGGUCGAAAUUAAUACCAGAAGGCGCGUCGACUAAGAGUGCGAGGAUAUGGUGUGUCGA”, the “apparent Kd” value under setting [1] stood at 52 nM and the “apparent Kd” value under setting [2] turned out to be 9.96 nM.

As for “UUUCGUAACCAACAUGAGGAUCACCCAUGUAGAAAGUUCCUAAGAAGGACAUAACCCAAUAGCAUGUAGGAUAUAAGUAAUCAC”, the “apparent Kd” value by setting is: under setting [1], 12.1 nM; under setting [2], 10.8 nM.

Regarding “CGUAAUAACUCACAGGAUAUGCGAGAGGAGACAUGAGGAUCACCCAUGUGACCAUGAAUAUUCCUGCAGAAGGGUGAUAAAUCAUU”, the “apparent Kd” value under setting [1] came to 13 nM and the “apparent Kd” value under setting [2] was determined as 18 nM.

As to “GGGCCACAUAAGAAGGUGAGCCACAGCGGCGUUCAAGGAUAUUAUAGGUAACCCACCAGACAUGAGGAUCACCCAUGUAGUGUC”, the “apparent Kd” value under setting [1] is 36.7 nM and the “apparent Kd” value under setting [2] is 25.2 nM.

On to “CCUAUCAAACGAGGAUAUGUGCGGACAAGAAACACAGAAGGCGAACCACAUGAGGAUCACCCAUGUACGAAGACAAAGCAAGAA”, for which the “apparent Kd” value was 22.7 nM under setting [1] and 14.5 nM under setting [2].

“GUGAAACAUGAGGAUCACCCAUGUUAGGAUAUAGGUAACCUAGUACAUGAUCUGCUGGCUAGAAGGAACUGGAU”: the “apparent Kd” value reads like this: under setting [3], 14.2 nM; under setting [4], 11.5 nM.

“CCCAGAUGCUAGAAGGCCUACAUGAGGAUCACCCAUGUAUCCGCUAUCCACACACGCAGGCGGCAGGAGGAUAUAGACGAAGGA”: the “apparent Kd” value is 8.84 nM under setting [1] and 6.63 nM under setting [2].

In the case of “AACAUGAGGAUCACCCAUGUUAGAAUAACAACGGAAAUAACAGAGGAUAUCGUUAAUUAAUAGCGCGAGAAGGCAGAAUUCAAA”, the “apparent Kd” value worked out at 6.86 nM under setting [1] and 5.95 nM under setting [2].

Regarding “CUCGAGUUUACAGGAUAUUAGGAAAUCGGAUAUUAAGAAGGGUAAAUGUACAUGAGGAUCACCCAUGUUCUCUGCUGCGUCAUA”, the “apparent Kd” value under setting [3] stood at 15.4 nM and the “apparent Kd” value under setting [4] was found to be 14.5 nM.

“ACUUGACAUGAGGAUCACCCAUGUGAUCCGUCAUUAGGAUAUCGAAGGUAUAUCACGCCUCGAGAAGGAAUAGCGG”: the “apparent Kd” value by setting is: under setting [1], 361 nM; under setting [2], 65.5 nM.

On to “AGGAGACAUGAGGAUCACCCAUGUCCAGAUACCAGAAUGUCUUUGUUCCCUUGGCAGCUGUGGAAAUCUGACCUGCCUCGGUCUG”, for which the “apparent Kd” value worked out at 14.2 nM under setting [7] and 15.7 nM under setting [8].

As for “UUAGAAUACUAAGGAUAUGAUUAUGGCGCACCGCUGUCCGGUGUACAUGAGGAUCACCCAUGUAAUCAGAAGGUAGACUUGUCC”, the “apparent Kd” value was determined as 9.94 nM under setting [1] and 8.91 nM under setting [2].

Regarding “GGGAAACAUGAGGAUCACCCAUGUGUACAUAAGUAAGGAUAUAGAAGAGGUGACAGUGGUCUAGAAGGUACAACAC”, the “apparent Kd” value reads like this: under setting [1], 65.6 nM; under setting [2], 46.4 nM.

For the sequence “AUUUAGCAUAUACAUGAGGAUCACCCAUGUCUGAUACAUAGUAGAAGGCCCGUUAAGACAUACAGGGAGGAUAUACGUACAUGU”, the “apparent Kd” value amounted to 49 nM under setting [1] and 9.85 nM under setting [2].

Turning to “CAAAGGAACCAGAAGGCCAUAGGUAAAAUAGUUGGAGGAUAUGGGCACAUGAGGAUCACCCAUGUUCACUGUAAUCAGGAAUAG”, the “apparent Kd” value under setting [1] turned out to be 102 nM and the “apparent Kd” value under setting [2] was found to be 35.3 nM.

For “CCGGAGACCGUGUCAGCGGAAGCAAGAACACGAGGACCGGUACGGCCGCCACUCGAAAGAAGACAUGAGGAUCACCCAUGUCCAU”, the “apparent Kd” value is 12 nM (designed as: OFF switch for tryptophan, no ligand) and 13.9 nM (ligand present: tryptophan, designed as: OFF switch for tryptophan).

Take “GUGCUACAUGAGGAUCACCCAUGUGUGUAACAACAAGGAUAUGAUGCUUUGCCCGAAAGGUCAGAAGGUGUACGGC”: the “apparent Kd” value under setting [1] is 12.9 nM and the “apparent Kd” value under setting [2] came to 11.1 nM.

In the case of “ACUUAGAGAUAGAAGGAUGGAGUCAGGGUCCACAUAGGAUAUAUCUUGCACGAAACAUGAGGAUCACCCAUGUUGGAAUCCUCU”, the “apparent Kd” value is, setting by setting: under setting [3], 30.4 nM; under setting [4], 27.8 nM.

Take “CUCUAACAAGGAUAUACAUGUCCCAGGAUCCUAUAGGCUUUACAUGAGGAUCACCCAUGUAGAAGGUGUAUUAC”: the “apparent Kd” value is, setting by setting: under setting [3], 18.7 nM; under setting [4], 16.4 nM.

For the sequence “UUAGGUGCAGGAUAUACAAGACUUAGUAGGAUACCAGACCUACAUGAGGAUCACCCAUGUAGAAGGGCAAUGCA”, the “apparent Kd” value under setting [3] turned out to be 20.6 nM and the “apparent Kd” value under setting [4] was found to be 16.9 nM.

With “AUCUGGUUACAAGGAUAUCCAAUGUAAACAAUAGGAGAAGGAGUGAAAAGACCUAGGAAAACAUGAGGAUCACCCAUGUAAUUA”, the “apparent Kd” value reads like this: under setting [1], 111 nM; under setting [2], 39.1 nM.

Take “GGUUAACAUGAGGAUCACCCAUGUCUUGAUACCAGUCGUUAUCUUGACCCUUGGCAGCAAGAUGACCGUUAGCAGCCGUCUUCUC”: the “apparent Kd” value under setting [7] was 13.2 nM and the “apparent Kd” value under setting [8] was found to be 19.5 nM.

Consider “AGUUUUAUCGUGUAGGAUAUGGGAUAAUCAACAUGAGGAUCACCCAUGUCAUGAGUGACAAGCGACCAGAAGGACACCAAUACAAC”, for which the “apparent Kd” value worked out at 400 nM under setting [1] and 55.8 nM under setting [2].

Consider “ACAUACGAACGAGGAUAUCUCCACAUGAGGAUCACCCAUGUUUGGGUCCGAUAGUAGCGUGCAAAAGAGAAGGCGUGUACAUCC”, for which the “apparent Kd” value runs as follows: under setting [3], 22.8 nM; under setting [4], 25.5 nM.

In the case of “AGAAGUCCAGACUACACGUGGAAAAGCGAUACCAGACUCAUAGGUGUCCCUUGGCAGCGCGUAACAUGAGGAUCACCCAUGUGAU”, the “apparent Kd” value came out at 142 nM under setting [5] and 139 nM under setting [6].

As for “UGCCCAAACAUGAGGAUCACCCAUGUUGUGACCUCGGGAGCCAGAAGGGUAUUAAACAAGUCGGUACAGGAUAUGGUCUAGUAA”, the “apparent Kd” value runs as follows: under setting [3], 343 nM; under setting [4], 214 nM.

Regarding “GGGUGAAGUGAGAAGGUUGGUGCUAGUUAAUUCAAAGGAUAUCAUUACUACGACAUGAGGAUCACCCAUGUAGCUGUACUGGAA”, the “apparent Kd” value runs as follows: under setting [3], 14.3 nM; under setting [4], 12.4 nM.

“CGGUCACAUGAGGAUCACCCAUGUAAGGAUAUAGAUGUCUGUGUCAACCGACGGGCUUCUAGAAGGUACGGAUG”: the “apparent Kd” value was 18.6 nM under setting [3] and 18.1 nM under setting [4].

Turning to “GAGGCGAAGGAGAAGGCCGCCAGUAAAGGUGACCGUAACAUGAGGAUCACCCAUGUGGAAUAAACGGAGGAUAUCCCUUCUCAG”, the “apparent Kd” value under setting [3] worked out at 19 nM and the “apparent Kd” value under setting [4] amounted to 21.8 nM.
